The source of these data is ChEMBL document CHEMBL3045292, “Synthesis and herbicidal activity of 2-(7-fluoro-3-oxo- 3,4-dihydro-2H-benzo[b][1,4]oxazin-6-yl)isoindoline-1,3-diones” (J Agric Food Chem, 2005).

Bounds are passed on as bounds.

Assay [1] relates to Amaranthus blitum. Nature of the assay: Herbicidal activity against Amaranthus blitum assessed as weed growth inhibition at 75 g/ha post-emergence treatment […]. The format is functional. As to conditions: read-out: GI. The essentials:
(§1)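 Pot-grown plants in the greenhouse, in clay soil (pH 6.5, 1.6% organic matter, 37.3% clay, CEC 12.1 cmol/kg). Compound was made up as a 100 g/L emulsified concentrate (DMF, Tween-80), diluted in water and sprayed at 75 g ai/ha. Pre-emergence spraying was 24 h after sowing; post-emergence at two-leaf (dicots) or one-leaf (monocots) stage. Untreated and DMF controls. Percent growth inhibition scored visually 15 days post-treatment.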

Assay [2] concerns Digitaria sanguinalis. The assay is described as follows: Herbicidal activity against crabgrass Digitaria sanguinalis(hairy crabgrass) assessed as weed growth inhibition at 75 g/ha post-emergence treatment […]. The format is functional. As to conditions: read-out: GI. In short, it runs like this:
as §1

Assay [3] relates to Setaria viridis. Nature of the assay: Herbicidal activity against Setaria viridis (green foxtail) assessed as weed growth inhibition at 75 g/ha pre-emergence treatment […]. As to conditions: read-out: GI. The format is functional. In short, it runs like this: as §1
In assay [4] the test system is Amaranthus blitum. Nature of the assay: Herbicidal activity against Amaranthus blitum assessed as weed growth inhibition at 75 g/ha pre-emergence treatment […]. The conditions noted are these: read-out: GI. The assay is classed as functional. The essentials: as §1
Assay [5] has as its system Abutilon theophrasti. The assay is described as follows: Herbicidal activity against Abutilon theophrasti (velvetleaf) assessed as weed growth inhibition at post-emergence treatment […]. The format is functional, organism-based. The essentials: as §1
Assay [6] concerns Abutilon theophrasti. The assay is described as follows: Herbicidal activity against Abutilon theophrasti (velvetleaf) assessed as weed growth inhibition at 75 g/ha pre-emergence treatment […]. The format is functional. As to conditions: read-out: GI. In short, it runs like this: as §1
The test system of assay [7] is Echinochloa crus-galli. Nature of the assay: Herbicidal activity against Echinochloa crus-galli (barnyard grass) (barnyard grass) assessed as weed growth inhibition at 75 g/ha pre-emergence treatment […]. The assay is classed as functional. As to conditions: read-out: GI. The essentials: as §1
Assay [8] relates to Abutilon theophrasti. Nature of the assay: Herbicidal activity against Abutilon theophrasti (velvetleaf) assessed as weed growth inhibition at 75 g/ha post-emergence treatment […]. As to conditions: read-out: GI. The assay is classed as functional. In short, it runs like this:
as §1

Assay [9] relates to Digitaria sanguinalis. The assay is described as follows: Herbicidal activity against crabgrass Digitaria sanguinalis(hairy crabgrass) assessed as weed growth inhibition at 75 g/ha pre-emergence treatment […]. The format is functional. The conditions noted are these: read-out: GI. In short, it runs like this:
as §1

Assay [10] deals with Chenopodium album. Nature of the assay: Herbicidal activity against fat hen Chenopodium album assessed as weed growth inhibition at 75 g/ha pre-emergence treatment […]. The format is functional. The conditions noted are these: read-out: GI. In short, it runs like this:
as §1

Assay [11] has as its system Digitaria sanguinalis. The assay is described as follows: Herbicidal activity against crabgrass Digitaria sanguinalis(hairy crabgrass) assessed as weed growth inhibition at post-emergence treatment […]. The assay is classed as functional, organism-based. The essentials: as §1
Assay [12] relates to Setaria viridis. The assay is described as follows: Herbicidal activity against Setaria viridis (green foxtail) assessed as weed growth inhibition at 75 g/ha post-emergence treatment […]. The assay is classed as functional. The conditions noted are these: read-out: GI. The essentials: as §1
The subject of assay [13] is Chenopodium album. The assay is described as follows: Herbicidal activity against fat hen Chenopodium album assessed as weed growth inhibition at 75 g/ha post-emergence treatment […]. The format is functional. As to conditions: read-out: GI. The essentials: as §1
For assay [14], the system named is Echinochloa crus-galli. Nature of the assay: Herbicidal activity against Echinochloa crus-galli (barnyard grass) (barnyard grass) assessed as weed growth inhibition at 75 g/ha post-emergence treatment […]. The assay is classed as functional. As to conditions: read-out: GI. The essentials:
as §1

`O=C1COc2cc(F)c(N3C(=O)c4ccccc4C3=O)cc2N1CC#CI`: the inhibition of growth at 75 g/ha with Amaranthus blitum [1] was over 80%; in the assay with Digitaria sanguinalis [2], 50%; with Setaria viridis [3], 50%; in the assay on Amaranthus blitum [4] it was over 80%; with Abutilon theophrasti [6], over 80%; with Echinochloa crus-galli [7], under 50%. The inhibition of growth at 75 g/ha was over 80% in the assay on Abutilon theophrasti [8]; over 80% with Digitaria sanguinalis [9]; over 80% in the assay with Chenopodium album [10]; 50% with Setaria viridis [12]; over 80% with Chenopodium album [13]; under 50% with Echinochloa crus-galli [14]. The values for the IC50 in the assay with Abutilon theophrasti [5] and in the assay with Digitaria sanguinalis [11] were 3.9 g/ha and 68 g/ha, respectively.
On to `O=C1COc2cc(F)c(N3C(=O)c4ccccc4C3=O)cc2N1CC#CBr`, for which the inhibition of growth at 75 g/ha in the assay on Amaranthus blitum [1], with Digitaria sanguinalis [2], in the assay on Setaria viridis [3], in the assay on Amaranthus blitum [4], in the assay on Abutilon theophrasti [6] and in the assay on Echinochloa crus-galli [7] was under 50% throughout. For the same compound, the inhibition of growth at 75 g/ha in the assay on Abutilon theophrasti [8], in the assay on Digitaria sanguinalis [9], in the assay on Chenopodium album [10], in the assay on Setaria viridis [12], in the assay with Chenopodium album [13] and with Echinochloa crus-galli [14] was under 50% throughout. For the same compound, the IC50 with Abutilon theophrasti [5] turned out to be 121 g/ha; with Digitaria sanguinalis [11], 314 g/ha.
As for `C#CCN1C(=O)COc2cc(F)c(N3C(=O)c4cccc(F)c4C3=O)cc21`, the inhibition of growth at 75 g/ha in the assay on Amaranthus blitum [1], with Digitaria sanguinalis [2], in the assay with Setaria viridis [3], in the assay with Amaranthus blitum [4], in the assay with Abutilon theophrasti [6] and in the assay on Echinochloa crus-galli [7] was over 80% in each case. The inhibition of growth at 75 g/ha with Abutilon theophrasti [8], in the assay with Digitaria sanguinalis [9], with Chenopodium album [10], in the assay with Setaria viridis [12], in the assay with Chenopodium album [13] and in the assay with Echinochloa crus-galli [14] was over 80% in each case. Further, the IC50 was 23 g/ha with Abutilon theophrasti [5] and 20 g/ha with Digitaria sanguinalis [11].
Take `C#CCN1C(=O)COc2cc(F)c(N3C(=O)c4cccc(C)c4C3=O)cc21`: the inhibition of growth at 75 g/ha in the assay on Amaranthus blitum [1] is under 50%; with Digitaria sanguinalis [2], 50%; with Setaria viridis [3], under 50%; in the assay on Amaranthus blitum [4], under 50%; with Abutilon theophrasti [6], under 50%; in the assay with Echinochloa crus-galli [7], under 50%. The inhibition of growth at 75 g/ha is under 50% in the assay on Abutilon theophrasti [8]; under 50% with Digitaria sanguinalis [9]; under 50% in the assay with Chenopodium album [10]; under 50% with Setaria viridis [12]; under 50% with Chenopodium album [13]; 50% in the assay with Echinochloa crus-galli [14]. Moreover, the IC50 in the assay on Abutilon theophrasti [5] came to 87 g/ha; with Digitaria sanguinalis [11], 63 g/ha.
Regarding `N#CCN1C(=O)COc2cc(F)c(N3C(=O)c4ccccc4C3=O)cc21`, the inhibition of growth at 75 g/ha with Amaranthus blitum [1] is under 50%; in the assay on Digitaria sanguinalis [2] it was 50%; in the assay on Setaria viridis [3], under 50%; in the assay on Amaranthus blitum [4] it was under 50%; in the assay with Abutilon theophrasti [6], under 50%; with Echinochloa crus-galli [7], under 50%. The inhibition of growth at 75 g/ha in the assay with Abutilon theophrasti [8], in the assay on Digitaria sanguinalis [9], in the assay with Chenopodium album [10], with Setaria viridis [12], in the assay on Chenopodium album [13] and in the assay with Echinochloa crus-galli [14] was under 50% throughout. For the same compound, the IC50 in the assay on Abutilon theophrasti [5] is 92 g/ha; in the assay on Digitaria sanguinalis [11], 57 g/ha.
As to `C#CCN1C(=O)COc2cc(F)c(N3C(=O)c4ccccc4C3=O)cc21`, the inhibition of growth at 75 g/ha in the assay with Amaranthus blitum [1] was over 80%; with Digitaria sanguinalis [2], over 80%; in the assay with Setaria viridis [3], under 50%; with Amaranthus blitum [4] it was over 80%; with Abutilon theophrasti [6] it was over 80%; in the assay on Echinochloa crus-galli [7], under 50%. Further, the inhibition of growth at 75 g/ha in the assay with Abutilon theophrasti [8], in the assay on Digitaria sanguinalis [9], in the assay with Chenopodium album [10], with Setaria viridis [12], in the assay with Chenopodium album [13] and in the assay with Echinochloa crus-galli [14] was over 80% in each case. In addition, the IC50 amounted to 7.5 g/ha in the assay on Abutilon theophrasti [5] and 17 g/ha in the assay with Digitaria sanguinalis [11].
For `C#CCN1C(=O)COc2cc(F)c(N3C(=O)c4ccc(C)cc4C3=O)cc21`, the inhibition of growth at 75 g/ha in the assay with Amaranthus blitum [1] is over 80%; with Digitaria sanguinalis [2], over 80%; with Setaria viridis [3] it was under 50%; in the assay with Amaranthus blitum [4], under 50%; in the assay on Abutilon theophrasti [6], under 50%; in the assay with Echinochloa crus-galli [7], under 50%. In addition, the inhibition of growth at 75 g/ha in the assay with Abutilon theophrasti [8] is over 80%; with Digitaria sanguinalis [9], under 50%; in the assay on Chenopodium album [10] it was under 50%; in the assay on Setaria viridis [12], under 50%; in the assay with Chenopodium album [13], over 80%; with Echinochloa crus-galli [14] it was 50%. In addition, the IC50 in the assay with Abutilon theophrasti [5] was 28 g/ha; with Digitaria sanguinalis [11] it was 31 g/ha.
